OX1R antag-1: blocks the human orexin 1 receptor. O43613. AID 485270. 330,000 compounds, 1.8% hits. inhibition, % at 6.6 µM. OX1R-expressing cells, FRET antagonist read-out; in the data active means inhibition mostly above about 38%, no sharp cut-off; inactive means mostly below about 40%;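 further: 0% = agonist challenge alone and 100% = reference antagonist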
Target sequence (O43613 whole entry, looked up): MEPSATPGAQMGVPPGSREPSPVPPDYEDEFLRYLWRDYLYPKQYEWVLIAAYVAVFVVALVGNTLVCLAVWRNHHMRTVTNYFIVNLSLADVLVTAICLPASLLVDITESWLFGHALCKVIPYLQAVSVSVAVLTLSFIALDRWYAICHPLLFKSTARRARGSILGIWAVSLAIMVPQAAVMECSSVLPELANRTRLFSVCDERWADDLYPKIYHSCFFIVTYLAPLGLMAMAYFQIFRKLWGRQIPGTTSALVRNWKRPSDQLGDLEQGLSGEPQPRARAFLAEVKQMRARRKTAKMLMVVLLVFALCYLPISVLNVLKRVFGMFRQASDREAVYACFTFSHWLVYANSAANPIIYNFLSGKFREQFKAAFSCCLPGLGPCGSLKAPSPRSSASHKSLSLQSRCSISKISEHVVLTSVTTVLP
CHO-K1 Ca PAM: counter-screen for M1 PAMs: effect in parental CHO-K1 cells | ATP EC20, Fluo-8 calcium fluorescence; 0% at ATP EC20, 100% at ATP max | activation, % at 3 µM | 360,000 compounds, 0.02% hits | AID 602247;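 active means activation above the run cutoff, the mean activation of all test compounds plus 3 SD, cut at about 40% in these data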;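 further: peak over basal fluorescence ratio in a 140 s read after ATP addition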
OX1R antag-2: human HCRTR1 antagonism | inhibition, % at 5 µM | CHO/OX1R cells, Fluo-8 calcium fluorescence, orexin A | 330,000 compounds, 0.43% hits | AID 434989 | O43613;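 active means inhibition above its plate's threshold, mean inhibition of all tested compounds on the plate plus 3 SD, cut at about 37% in these data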;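 further: 0% = orexin A challenge wells and 100% = SB-334867-A antagonist wells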
CHO-K1 Ca ag: counter-screen for M1 agonists: effect in parental CHO-K1 cells; activation, % at 3 µM; AID 602248; 360,000 compounds, 0.48% hits; Fluo-8 calcium fluorescence; scaled to maximal ATP response, vehicle zero; in the data active means activation above about 15%;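 further: untransfected CHO-K1 host cells lacking M1 receptor as counterscreen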
CHO-K1 Ca antag: M1 antagonist counterscreen hit in parental CHO-K1 cells; 360,000 compounds, 0.6% hits; inhibition, % at 3 µM; ATP-induced calcium, Fluo-8 fluorescence;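 active means inhibition above a per-plate cutoff, the plate's mean sample inhibition plus 3 SD, cut at about 24% in these data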;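 further: 0% = DMSO plus EC80 ATP and 100% = DMSO alone without ATP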
CHO parental Ca: signal in parental CHO cells, OX1R antagonist counter-screen; parental CHO-K1, ATP-induced calcium, Fluo-8 fluorescence; inhibition, % at 5.6 µM; 330,000 compounds, 0.63% hits; AID 463079;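 active means inhibition above that plate's mean sample inhibition plus 3 SD, cut at about 26% in these data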;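 further: 0% = ATP-challenged DMSO wells and 100% = DMSO wells without ATP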
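Assay system – parental CHO cells · Reagent – ATP stimulus · Detection – intracellular calcium via Fluo-8 no-wash fluorescent dye · Evaluation – percent inhibition of ATP-evoked calcium rise, normalized to controls · Controls – ATP wells versus no-ATP DMSO wells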
* hit, by the source's call. Sampled rows, rich in hits. Any-hit rate of the full collection: about 2.9%.

Screening CC(C)c1ccc(NC(=O)NN2CCOCC2)cc1 returned OX1R antag-1 7.8, CHO-K1 Ca PAM 0.0, OX1R antag-2 -5.4, CHO-K1 Ca ag -0.5, CHO-K1 Ca antag 5.5 and CHO parental Ca -9.7.
For Nc1c(C(=O)NCc2ccc3c(c2)OCO3)c2nc3ccccc3nc2n1CCCN1CCOCC1 the results were OX1R antag-1 16.0, CHO-K1 Ca PAM 17.4, OX1R antag-2 37.4, CHO-K1 Ca ag 3.6, CHO-K1 Ca antag -9.5 and CHO parental Ca 33.5*.
CCCN1CCN(C(=O)c2oc3ccccc3c2NC(=O)C2CC2)CC1 was read as OX1R antag-1 8.6, CHO-K1 Ca PAM 9.6, OX1R antag-2 -18.1, CHO-K1 Ca ag 0.4, CHO-K1 Ca antag 5.0 and CHO parental Ca -8.3.
`CC1=NN(c2ccccc2)C(=O)/C1=C/C=C/C=C/N(C)C` gave OX1R antag-1 72.6*, CHO-K1 Ca PAM 18.2, OX1R antag-2 8.7, CHO-K1 Ca ag 2.5, CHO-K1 Ca antag -10.6 and CHO parental Ca 2.0.
COc1ccc(OC)c(-n2c(-c3cnccn3)n[nH]c2=S)c1 was read as OX1R antag-1 9.6, CHO-K1 Ca PAM 10.6, OX1R antag-2 2.0, CHO-K1 Ca ag -0.2, CHO-K1 Ca antag -4.2 and CHO parental Ca -1.1.
Cc1ccccc1C(=O)NNC1CC(=O)N(c2ccc3c(c2)OCCO3)C1=O (stereo not drawn) was read as OX1R antag-1 11.1, CHO-K1 Ca PAM -15.9, OX1R antag-2 -8.6, CHO-K1 Ca ag 0.1, CHO-K1 Ca antag 27.6* and CHO parental Ca 2.5.
Screening CS(=O)(=O)N1CCc2cc(C(=O)N3CCN(c4cccc(Cl)c4)CC3)ccc21 returned OX1R antag-1 -0.8, CHO-K1 Ca PAM 4.5, OX1R antag-2 2.2, CHO-K1 Ca ag 6.7, CHO-K1 Ca antag -5.1 and CHO parental Ca -16.5.
For CCOc1ccccc1N(C(=O)Nc1cccc(Cl)c1)C1=NC(C)CS1 (stereo not drawn) the results were OX1R antag-1 19.9, CHO-K1 Ca PAM 19.8, OX1R antag-2 -8.3, CHO-K1 Ca ag 7.2, CHO-K1 Ca antag 2.4 and CHO parental Ca -7.7.
For COc1ccc(CNC(=O)CN(c2ccccc2OC)S(=O)(=O)c2cccs2)cc1 the results were OX1R antag-1 12.4, CHO-K1 Ca PAM 5.8, OX1R antag-2 -5.4, CHO-K1 Ca ag 4.5, CHO-K1 Ca antag -10.8 and CHO parental Ca -10.3.
`COCc1c(C(=O)OCc2nc3ccsc3c(=O)[nH]2)oc2ccccc12` gave OX1R antag-1 28.3*, CHO-K1 Ca PAM 14.4, OX1R antag-2 10.5, CHO-K1 Ca ag 0.6, CHO-K1 Ca antag -8.0 and CHO parental Ca -19.6.
CCOC(=O)C1CCN(C/C=C/c2ccccc2[N+](=O)[O-])CC1 was read as OX1R antag-1 9.0, CHO-K1 Ca PAM 3.2, OX1R antag-2 -20.6, CHO-K1 Ca ag 0.1, CHO-K1 Ca antag -4.4 and CHO parental Ca 1.7.
Cn1c(=O)[nH]c(=O)c2c1nc(N1CCOCC1)n2CCCSc1ncccn1 was read as OX1R antag-1 4.8, CHO-K1 Ca PAM -0.1, OX1R antag-2 -4.4, CHO-K1 Ca ag 15.6*, CHO-K1 Ca antag -5.7 and CHO parental Ca 0.5.
For N#C/C(=C/c1ccc(-c2cc([N+](=O)[O-])ccc2Cl)o1)C(N)=O the results were OX1R antag-1 53.6*, CHO-K1 Ca PAM 7.8, OX1R antag-2 14.2, CHO-K1 Ca ag 0.5, CHO-K1 Ca antag -10.3 and CHO parental Ca 8.8.
`C=CCNC(=S)/C(=C(/[O-])c1ccccc1Br)[n+]1ccccc1` gave OX1R antag-1 15.0, CHO-K1 Ca PAM 9.0, OX1R antag-2 -12.5, CHO-K1 Ca ag -0.2, CHO-K1 Ca antag -16.4 and CHO parental Ca -5.1.
For O=C(NC(=S)NCC1CCCO1)c1ccc(Cl)cc1Cl (stereo not drawn) the results were OX1R antag-1 13.8, CHO-K1 Ca PAM 20.4, OX1R antag-2 -13.2, CHO-K1 Ca ag 15.2*, CHO-K1 Ca antag -4.1 and CHO parental Ca -18.4.
`O=C(Nc1ccc(N2CCN(C(=O)c3ccccc3)CC2)cc1)c1ccc2c(c1)OCCO2` gave OX1R antag-1 26.3, CHO-K1 Ca PAM -13.2, OX1R antag-2 -5.4, CHO-K1 Ca ag 16.0*, CHO-K1 Ca antag 10.8 and CHO parental Ca -7.7.
`COc1ccc2c(c1)C1(Nc3ccccc3-c3nc4ccccc4n31)C(=O)N2` (stereo not drawn) gave OX1R antag-1 10.4, CHO-K1 Ca PAM 12.6, OX1R antag-2 -12.0, CHO-K1 Ca ag 37.4*, CHO-K1 Ca antag 3.6 and CHO parental Ca -14.1.
Screening CC(C)C(NC(=O)c1ccc(C(C)(C)C)cc1)C(=O)N1CCCC1 (stereo not drawn) returned OX1R antag-1 4.4, CHO-K1 Ca PAM 13.4, OX1R antag-2 -21.8, CHO-K1 Ca ag 0.7, CHO-K1 Ca antag -6.4 and CHO parental Ca -8.5.
Screening Cc1ccc(NC(=O)c2ccc(CSc3nnnn3C)cc2)cc1 returned OX1R antag-1 11.2, CHO-K1 Ca PAM -8.9, OX1R antag-2 -0.2, CHO-K1 Ca ag 0.2, CHO-K1 Ca antag 15.9 and CHO parental Ca -1.9.
Screening Cc1ccc(S(=O)(=O)N(C)C)cc1NC(=O)COC(=O)CNC(=O)c1cccs1 returned OX1R antag-1 4.2, CHO-K1 Ca PAM 2.4, OX1R antag-2 3.2, CHO-K1 Ca ag 1.1, CHO-K1 Ca antag -1.9 and CHO parental Ca -6.8.
`CC(C)CN(C(=O)COC(=O)c1ccc([N+](=O)[O-])o1)C1CCS(=O)(=O)C1` (stereo not drawn) gave OX1R antag-1 74.7*, CHO-K1 Ca PAM 16.3, OX1R antag-2 -11.4, CHO-K1 Ca ag 0.3, CHO-K1 Ca antag 1.1 and CHO parental Ca -4.8.
For CCc1cc(C(=O)N2CCN(c3ncccn3)CC2)sc1C the results were OX1R antag-1 6.7, CHO-K1 Ca PAM -0.3, OX1R antag-2 -6.2, CHO-K1 Ca ag 0.5, CHO-K1 Ca antag 3.0 and CHO parental Ca -9.7.
`O=C(c1ccccc1)c1c(-c2ccccc2)[nH]n(-c2ccccc2)c(=O)c1=O` gave OX1R antag-1 51.8, CHO-K1 Ca PAM 9.6, OX1R antag-2 -9.8, CHO-K1 Ca ag -0.4, CHO-K1 Ca antag -16.3 and CHO parental Ca -0.2.
For NC(=O)c1ccsc1NC(=O)COC(=O)c1ccncc1 the results were CHO-K1 Ca PAM 5.2, CHO-K1 Ca ag 1.3 and CHO-K1 Ca antag 8.9.
`Cn1ccnc1Sc1ccc(C=O)cc1[N+](=O)[O-]` gave OX1R antag-1 63.1, CHO-K1 Ca PAM -13.5, OX1R antag-2 6.3, CHO-K1 Ca ag 2.2, CHO-K1 Ca antag -9.3 and CHO parental Ca 9.2.
Screening CC(C)(C)OC(=O)NCCCCCNC(=O)c1[nH]cnc1C(=O)N[C@@H](Cc1ccccc1)C(=O)OC(C)(C)C returned OX1R antag-1 2.8, CHO-K1 Ca PAM -18.9, OX1R antag-2 40.8, CHO-K1 Ca ag -0.2, CHO-K1 Ca antag 5.4 and CHO parental Ca 40.2*.
`COc1ccc(NCC(=O)N/N=C/C=C\c2ccccc2)cc1` gave OX1R antag-1 26.8, CHO-K1 Ca PAM 14.0, OX1R antag-2 -2.7, CHO-K1 Ca ag 0.3, CHO-K1 Ca antag -4.1 and CHO parental Ca -18.5.
Cc1nc(N2CCN(C(=O)c3ccco3)CC2)nc2c1C(=O)CCC2 was read as OX1R antag-1 7.0, CHO-K1 Ca PAM 1.3, OX1R antag-2 -2.6, CHO-K1 Ca ag 2.7, CHO-K1 Ca antag -5.6 and CHO parental Ca 1.8.

Bioassay records as filed in PubChem.
